Assay [1] addresses Myosin light chain kinase, smooth muscle (Homo sapiens) (UniProt Q15746). Briefly: Inhibition of smMLCK Lys2 labeling site in human Huh-7 cell lysate at 1 uM by KiNativ Profiling analysis relative to control. Format: subcellular.
Assay [2] deals with Calcium/calmodulin-dependent protein kinase type II subunit beta (Homo sapiens) (UniProt Q13554). Briefly: Inhibition of CaMK2b Lys2 labeling site in human Huh-7 cell lysate at 1 uM by KiNativ Profiling analysis relative to control. It is filed as subcellular.
Chain of Calcium/calmodulin-dependent protein kinase type II subunit beta (Homo sapiens) (Q13554 whole entry): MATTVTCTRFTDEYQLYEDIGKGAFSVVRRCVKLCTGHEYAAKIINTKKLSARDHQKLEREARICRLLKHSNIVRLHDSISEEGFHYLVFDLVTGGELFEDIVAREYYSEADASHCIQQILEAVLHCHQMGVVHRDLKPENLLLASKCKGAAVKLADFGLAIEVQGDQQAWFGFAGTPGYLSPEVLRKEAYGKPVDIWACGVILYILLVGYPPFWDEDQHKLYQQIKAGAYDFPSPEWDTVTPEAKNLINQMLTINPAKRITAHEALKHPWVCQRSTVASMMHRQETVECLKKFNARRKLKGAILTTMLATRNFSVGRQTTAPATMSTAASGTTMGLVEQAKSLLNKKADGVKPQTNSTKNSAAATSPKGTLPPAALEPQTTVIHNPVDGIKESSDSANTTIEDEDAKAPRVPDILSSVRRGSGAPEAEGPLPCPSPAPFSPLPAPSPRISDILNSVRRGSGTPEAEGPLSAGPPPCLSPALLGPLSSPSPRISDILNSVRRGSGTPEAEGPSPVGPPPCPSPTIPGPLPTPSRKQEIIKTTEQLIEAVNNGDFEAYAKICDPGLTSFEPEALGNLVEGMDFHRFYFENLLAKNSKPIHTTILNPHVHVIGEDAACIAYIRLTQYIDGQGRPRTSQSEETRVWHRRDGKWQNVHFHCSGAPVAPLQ
The nature of assay [3]: Inhibition of KHS2 Lys1 labeling site in human Huh-7 cell lysate at 1 uM by KiNativ Profiling analysis relative to control. As to conditions: condition cancer.
Assay [4] has as its target Phosphatidylinositol 4,5-bisphosphate 3-kinase catalytic subunit beta isoform (Homo sapiens) (UniProt P42338). Briefly: Inhibition of PIK3CB ATP labeling site harbouring VFGEDSVGVIFKNGDDLRQDMLTLQMLR in human Huh-7 cell lysate at 1 uM by KiNativ Profiling analysis relative to control. It is filed as subcellular.
Assay [5] has as its target Tyrosine-protein kinase Fer (Homo sapiens, UniProt P16591). Kind of assay: Inhibition of FER Lys1 labeling site in human Huh-7 cells at 1 uM by KiNativ Profiling analysis relative to control. Format: cell-based.
For assay [6], the target named is MAP/microtubule affinity-regulating kinase 3 (Homo sapiens) (UniProt P27448). Kind of assay: Inhibition of MARK3 Lys1 labeling site in human Huh-7 cell lysate at 1 uM by KiNativ Profiling analysis relative to control. It is filed as subcellular.
The target of assay [7] is Cyclin-dependent kinase-like 2 (Homo sapiens) (UniProt Q92772). Kind of assay: Inhibition of CDKL2 (unknown origin) at 1 uM by Ambit Kinomescan binding assay relative to control; values are per cent of control.
Assay [8] addresses Serine/threonine-protein kinase mTOR (Homo sapiens) (UniProt P42345). Briefly: Inhibition of FRAP ATP labeling site in human A-375 cells at 0.05 uM by KiNativ Profiling analysis relative to control. Format: cell-based.
For assay [9], the target named is Myosin-IIIb (Homo sapiens) (UniProt Q8WXR4). Kind of assay: Inhibition of MYO3B (unknown origin) at 1 uM by Ambit Kinomescan binding assay relative to control. A digest of the protocol:
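In vitro ATP-site competition binding assay against a panel of over 420 kinases (KinomeScan), with compound tested at 10 or 1 μM.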

For assay [10], the target named is Mitogen-activated protein kinase kinase kinase 12 (Homo sapiens) (UniProt Q12852). Kind of assay: Inhibition of DLK (unknown origin) at 1 uM by Ambit Kinomescan binding assay relative to control.
Chain of Mitogen-activated protein kinase kinase kinase 12 (Homo sapiens) (Q12852 whole entry, looked up): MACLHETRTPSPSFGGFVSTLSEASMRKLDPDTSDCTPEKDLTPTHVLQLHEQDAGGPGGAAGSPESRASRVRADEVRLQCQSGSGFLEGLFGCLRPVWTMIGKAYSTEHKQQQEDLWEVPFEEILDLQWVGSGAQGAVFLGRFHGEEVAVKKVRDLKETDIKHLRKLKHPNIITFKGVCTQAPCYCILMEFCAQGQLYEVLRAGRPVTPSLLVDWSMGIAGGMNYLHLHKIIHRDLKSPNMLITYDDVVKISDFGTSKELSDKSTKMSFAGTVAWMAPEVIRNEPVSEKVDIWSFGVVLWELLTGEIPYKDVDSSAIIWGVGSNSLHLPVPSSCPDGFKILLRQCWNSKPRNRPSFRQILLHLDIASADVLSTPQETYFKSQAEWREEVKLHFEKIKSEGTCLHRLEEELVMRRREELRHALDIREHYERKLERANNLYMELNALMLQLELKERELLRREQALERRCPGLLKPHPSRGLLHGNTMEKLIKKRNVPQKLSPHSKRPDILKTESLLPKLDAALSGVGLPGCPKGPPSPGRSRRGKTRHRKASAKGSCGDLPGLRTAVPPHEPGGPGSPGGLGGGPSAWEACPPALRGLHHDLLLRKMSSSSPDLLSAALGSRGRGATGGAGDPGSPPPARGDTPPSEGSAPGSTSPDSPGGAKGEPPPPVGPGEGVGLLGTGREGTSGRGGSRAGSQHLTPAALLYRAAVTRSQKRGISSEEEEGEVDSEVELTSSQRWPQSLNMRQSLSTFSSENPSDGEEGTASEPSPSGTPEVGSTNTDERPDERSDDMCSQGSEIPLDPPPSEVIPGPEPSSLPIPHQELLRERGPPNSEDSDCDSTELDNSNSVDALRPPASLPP
Assay [11] addresses Serine/threonine-protein kinase Nek3 (Homo sapiens) (UniProt P51956). Kind of assay: Inhibition of NEK3 (unknown origin) at 1 uM by Ambit Kinomescan binding assay relative to control; values are per cent of control.
Assay [12] concerns the target Vascular endothelial growth factor receptor 2 (Homo sapiens) (UniProt P35968). Kind of assay: Inhibition of VEGFR2 (unknown origin) at 1 uM by Ambit Kinomescan binding assay relative to control.
Assay [13] has as its target Serine/threonine-protein kinase VRK2 (Homo sapiens) (UniProt Q86Y07). Kind of assay: Inhibition of VRK2 Lys2 labeling site in human A-375 cells at 0.5 uM by KiNativ Profiling analysis relative to control. Format: cell-based.
Assay [14] addresses Homeodomain-interacting protein kinase 3 (Homo sapiens) (UniProt Q9H422). Briefly: Inhibition of HIPK3 (unknown origin) at 1 uM by Ambit Kinomescan binding assay relative to control; values are per cent of control.
In assay [15] the target is Tyrosine-protein kinase Fyn (Homo sapiens) (UniProt P06241). Kind of assay: Inhibition of FYN (unknown origin) at 10 uM by Ambit Kinomescan binding assay relative to control; values are per cent of control.
For assay [16], the target named is Serine/threonine-protein kinase PLK1 (Homo sapiens) (UniProt P53350). Briefly: Inhibition of PLK1 (unknown origin) at 10 uM by Ambit Kinomescan binding assay.
Assay [17] has as its target PKC alpha and beta-2 (Homo sapiens) (UniProt P17252+P05771). Kind of assay: Inhibition of PKCalpha/beta K2 labeling site in human Huh-7 cells at 10 uM by KiNativ Profiling analysis relative to control. Format: cell-based.
Assay [18] deals with Proto-oncogene tyrosine-protein kinase Src (Homo sapiens, UniProt P12931). Briefly: Inhibition of SRC ACT labeling site in human Huh-7 cells at 1 uM by KiNativ Profiling analysis relative to control. It is filed as cell-based.
Assay [19] has as its target Serine/threonine-protein kinase Chk2 (Homo sapiens) (UniProt O96017). Briefly: Inhibition of CHK2 K2 labeling site in human Huh-7 cells at 1 uM by KiNativ Profiling analysis relative to control. It is filed as cell-based.
For assay [20], the target named is Phosphatidylinositol 4-phosphate 5-kinase type-1 alpha (Homo sapiens) (UniProt Q99755). Kind of assay: Inhibition of PIP5K1A (unknown origin) at 10 uM by Ambit Kinomescan binding assay.
The test system of assay [21] is Tyrosine-protein kinase ABL1 (Homo sapiens), P00519 [H396P]. Briefly: Inhibition of ABL1 H396P mutant (unknown origin) at 10 uM by Ambit Kinomescan binding assay relative to control.
The target of assay [22] is T1, Serine/threonine-protein kinase TBK1 (Homo sapiens) (UniProt Q9UHD2).
T1 sequence (whole entry): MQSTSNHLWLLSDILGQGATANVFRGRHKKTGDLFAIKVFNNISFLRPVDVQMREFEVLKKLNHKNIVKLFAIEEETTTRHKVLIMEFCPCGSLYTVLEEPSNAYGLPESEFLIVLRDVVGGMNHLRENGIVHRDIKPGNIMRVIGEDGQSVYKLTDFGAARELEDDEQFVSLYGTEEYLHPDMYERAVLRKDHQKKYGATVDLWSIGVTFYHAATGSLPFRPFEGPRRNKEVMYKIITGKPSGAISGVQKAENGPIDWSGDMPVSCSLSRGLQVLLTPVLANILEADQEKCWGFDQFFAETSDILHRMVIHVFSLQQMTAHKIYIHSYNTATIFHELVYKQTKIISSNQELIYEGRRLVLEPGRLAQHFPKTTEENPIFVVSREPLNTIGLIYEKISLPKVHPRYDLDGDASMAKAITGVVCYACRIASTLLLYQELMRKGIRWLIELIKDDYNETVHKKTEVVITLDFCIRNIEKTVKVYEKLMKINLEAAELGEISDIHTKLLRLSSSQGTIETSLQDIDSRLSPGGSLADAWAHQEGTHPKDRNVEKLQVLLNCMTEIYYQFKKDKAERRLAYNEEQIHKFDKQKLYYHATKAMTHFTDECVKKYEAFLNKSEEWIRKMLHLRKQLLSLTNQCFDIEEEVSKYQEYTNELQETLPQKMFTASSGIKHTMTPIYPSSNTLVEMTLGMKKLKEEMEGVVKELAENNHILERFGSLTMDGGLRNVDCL
Briefly: Inhibition of TBK1 K1 labeling site in human Huh-7 cells at 1 uM by KiNativ Profiling analysis relative to control. It is filed as cell-based.

Assay [23] concerns the target Glycogen synthase kinase-3 alpha (Homo sapiens) (UniProt P49840). Briefly: Inhibition of GSK3A (unknown origin) at 10 uM by Ambit Kinomescan binding assay.

Results on three molecules are retold here after ChEMBL document CHEMBL5696442, “Discovery of type II inhibitors of TGFβ-activated kinase 1 (TAK1) and mitogen-activated protein kinase kinase kinase kinase 2 (MAP4K2)” (J Med Chem, 2015).

Each structure is given as a SMILES string. Active and inactive are the calls of the source. The calls are words filed in the database; no cut-off is given here.

Chain of Glycogen synthase kinase-3 alpha (Homo sapiens) (P49840 2-483 limits assumed): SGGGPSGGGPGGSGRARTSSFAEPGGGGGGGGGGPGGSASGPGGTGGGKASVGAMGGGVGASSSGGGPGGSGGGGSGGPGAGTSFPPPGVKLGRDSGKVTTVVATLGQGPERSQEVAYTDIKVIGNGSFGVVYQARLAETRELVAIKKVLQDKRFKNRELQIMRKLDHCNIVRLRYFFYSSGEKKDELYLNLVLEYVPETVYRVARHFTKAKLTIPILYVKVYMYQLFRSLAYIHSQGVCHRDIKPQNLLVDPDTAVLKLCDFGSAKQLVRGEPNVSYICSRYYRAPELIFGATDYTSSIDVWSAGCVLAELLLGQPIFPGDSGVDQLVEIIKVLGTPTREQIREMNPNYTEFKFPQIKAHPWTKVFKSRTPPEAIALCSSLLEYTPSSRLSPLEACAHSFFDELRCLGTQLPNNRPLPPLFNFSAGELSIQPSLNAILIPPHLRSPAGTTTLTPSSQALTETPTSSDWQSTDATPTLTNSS
Chain of Homeodomain-interacting protein kinase 3 (Homo sapiens) (Q9H422 whole entry, looked up): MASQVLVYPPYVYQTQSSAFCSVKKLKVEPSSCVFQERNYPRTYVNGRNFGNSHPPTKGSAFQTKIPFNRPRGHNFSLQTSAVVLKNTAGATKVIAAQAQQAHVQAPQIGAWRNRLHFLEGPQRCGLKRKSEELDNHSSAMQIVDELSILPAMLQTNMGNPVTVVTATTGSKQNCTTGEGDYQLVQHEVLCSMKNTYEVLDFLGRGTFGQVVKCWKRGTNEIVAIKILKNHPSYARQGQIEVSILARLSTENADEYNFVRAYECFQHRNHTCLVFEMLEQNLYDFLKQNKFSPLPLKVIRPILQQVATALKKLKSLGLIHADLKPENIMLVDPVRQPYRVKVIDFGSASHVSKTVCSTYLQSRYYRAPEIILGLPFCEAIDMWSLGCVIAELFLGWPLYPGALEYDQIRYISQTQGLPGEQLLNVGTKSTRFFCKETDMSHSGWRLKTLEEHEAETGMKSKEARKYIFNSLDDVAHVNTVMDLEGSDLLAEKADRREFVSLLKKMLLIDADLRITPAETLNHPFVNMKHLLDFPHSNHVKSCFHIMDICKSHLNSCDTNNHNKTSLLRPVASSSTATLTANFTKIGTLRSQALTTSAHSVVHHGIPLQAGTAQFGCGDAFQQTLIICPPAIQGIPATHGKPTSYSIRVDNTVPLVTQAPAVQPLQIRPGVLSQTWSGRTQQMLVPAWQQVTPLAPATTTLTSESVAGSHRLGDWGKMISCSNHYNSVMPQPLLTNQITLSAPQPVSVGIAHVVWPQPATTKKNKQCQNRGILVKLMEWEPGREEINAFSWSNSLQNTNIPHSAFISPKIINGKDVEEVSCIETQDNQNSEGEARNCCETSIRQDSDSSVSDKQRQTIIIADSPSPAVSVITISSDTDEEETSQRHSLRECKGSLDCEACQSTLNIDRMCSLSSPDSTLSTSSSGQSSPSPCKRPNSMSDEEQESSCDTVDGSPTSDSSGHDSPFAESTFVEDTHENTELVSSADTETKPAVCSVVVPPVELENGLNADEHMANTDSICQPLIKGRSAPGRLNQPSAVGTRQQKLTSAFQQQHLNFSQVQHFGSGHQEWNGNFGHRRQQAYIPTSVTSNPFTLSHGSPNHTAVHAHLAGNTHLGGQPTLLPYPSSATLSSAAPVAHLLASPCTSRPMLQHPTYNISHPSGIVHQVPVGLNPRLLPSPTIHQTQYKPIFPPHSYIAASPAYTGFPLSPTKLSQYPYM
Chain of Serine/threonine-protein kinase VRK2 (Homo sapiens) (Q86Y07 whole entry): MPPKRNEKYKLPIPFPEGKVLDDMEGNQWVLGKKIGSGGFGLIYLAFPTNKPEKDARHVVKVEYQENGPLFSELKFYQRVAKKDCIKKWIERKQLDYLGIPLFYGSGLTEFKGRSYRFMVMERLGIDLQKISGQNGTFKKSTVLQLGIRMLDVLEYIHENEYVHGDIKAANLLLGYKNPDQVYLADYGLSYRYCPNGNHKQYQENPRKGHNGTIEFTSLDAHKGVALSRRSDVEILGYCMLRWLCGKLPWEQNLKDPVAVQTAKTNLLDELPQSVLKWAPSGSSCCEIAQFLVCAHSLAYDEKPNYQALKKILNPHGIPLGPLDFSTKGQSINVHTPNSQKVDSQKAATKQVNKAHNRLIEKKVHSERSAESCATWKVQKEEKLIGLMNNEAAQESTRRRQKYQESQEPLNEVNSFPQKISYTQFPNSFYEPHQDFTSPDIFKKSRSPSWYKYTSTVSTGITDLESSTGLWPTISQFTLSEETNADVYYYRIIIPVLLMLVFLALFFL
Chain of Tyrosine-protein kinase Fer (P16591 whole entry, looked up): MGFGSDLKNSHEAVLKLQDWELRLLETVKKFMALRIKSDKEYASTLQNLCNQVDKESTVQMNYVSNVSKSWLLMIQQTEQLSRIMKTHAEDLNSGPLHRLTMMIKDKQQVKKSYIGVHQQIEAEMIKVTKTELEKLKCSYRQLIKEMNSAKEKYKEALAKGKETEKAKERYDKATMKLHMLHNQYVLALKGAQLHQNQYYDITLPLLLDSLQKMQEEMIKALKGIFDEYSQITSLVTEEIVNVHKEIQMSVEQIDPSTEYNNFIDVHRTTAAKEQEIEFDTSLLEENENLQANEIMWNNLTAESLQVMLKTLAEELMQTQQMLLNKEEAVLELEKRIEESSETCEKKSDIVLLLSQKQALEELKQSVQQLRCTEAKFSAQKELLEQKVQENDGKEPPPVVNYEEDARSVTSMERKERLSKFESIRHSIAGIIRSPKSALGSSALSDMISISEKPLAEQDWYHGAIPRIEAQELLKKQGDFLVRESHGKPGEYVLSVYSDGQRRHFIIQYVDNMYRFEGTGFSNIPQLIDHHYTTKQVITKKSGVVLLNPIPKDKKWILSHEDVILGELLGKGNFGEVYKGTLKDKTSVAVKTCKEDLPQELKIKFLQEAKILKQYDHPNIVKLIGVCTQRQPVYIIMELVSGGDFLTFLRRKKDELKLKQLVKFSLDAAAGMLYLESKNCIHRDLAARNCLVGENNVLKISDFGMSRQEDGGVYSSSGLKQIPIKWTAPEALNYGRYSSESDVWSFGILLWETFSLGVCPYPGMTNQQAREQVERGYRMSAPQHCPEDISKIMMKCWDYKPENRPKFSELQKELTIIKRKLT
Chain of Serine/threonine-protein kinase Nek3 (Homo sapiens) (P51956 whole entry): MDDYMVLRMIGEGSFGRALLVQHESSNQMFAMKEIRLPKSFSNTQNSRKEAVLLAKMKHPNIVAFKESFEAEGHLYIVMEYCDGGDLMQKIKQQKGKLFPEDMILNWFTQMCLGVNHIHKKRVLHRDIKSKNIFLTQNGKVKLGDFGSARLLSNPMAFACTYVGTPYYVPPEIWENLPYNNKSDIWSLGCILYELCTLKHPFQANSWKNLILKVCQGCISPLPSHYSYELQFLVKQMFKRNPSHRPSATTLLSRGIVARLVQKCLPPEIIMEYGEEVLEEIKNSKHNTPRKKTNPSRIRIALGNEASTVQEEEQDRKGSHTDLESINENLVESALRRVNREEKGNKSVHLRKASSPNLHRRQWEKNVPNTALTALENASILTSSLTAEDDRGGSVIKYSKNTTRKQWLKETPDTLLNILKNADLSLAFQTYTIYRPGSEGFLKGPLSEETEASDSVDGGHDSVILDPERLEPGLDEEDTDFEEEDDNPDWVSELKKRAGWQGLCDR

In the case of `CNc1cc(Oc2cc(C(=O)Nc3cc(N4CCN(C)CC4)cc(C(F)(F)F)c3)ccc2C)ncn1`, the inhibition in assay [1] is -5.1%; in assay [2] it was 0.7%; in [4], 15.8%; in assay [5] it was -7.1%; in [6], 13.8%. Moreover, the inhibition at 1 µM in assay [3] was 0.9%.

In the case of `CCN1CCN(Cc2ccc(NC(=O)c3ccc(C)c(/C=C/c4cnc5[nH]ccc5c4OC)c3)cc2C(F)(F)F)CC1`, the residual activity stood at 4.2% in assay [7], 79% in [11] and 80% in [14]. Also, the inhibition was -7.6% in [8]; 84% in assay [9]; 74% in assay [10]; 14% in assay [12]; 28.5% in assay [13].

`CCN1CCN(Cc2ccc(NC(=O)c3ccc(C)c(Oc4ccnc5[nH]ccc45)c3)cc2C(F)(F)F)CC1` showed a percent of control in assay [15] of 1.6%. Also, the inhibition result in [16], in assay [20] and in assay [23] was “inactive” each time. For the same molecule, the inhibition in assay [17] is 1.3%; in assay [18] it was -0.3%; in assay [19], 17.5%; in assay [21], 0.7%; in assay [22], -9.5%.

By inhibition is commonly meant the drop in the measured response relative to a control, in per cent. By residual activity is commonly meant the signal under treatment as a percentage of the control signal. A high value points to a small loss of activity.
